Active and inactive are the calls of the source. The rule behind the calls is not given here.
Legend:
Lactuca sativa [1] = test: Phytotoxicity against Lactuca sativa assessed as inhibition of seed germination relative to control; assay type: functional; parameters: concentration or dose not given beside the values
Method in brief: (§1)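 Lettuce seeds (cv. Napoli V.F.), selected for uniformity, 25 per 50 mm dish on filter paper with 5 mL test solution in 10 mM MES pH 6. Tested at 10^-4 M, diluted to 10-5–10-7 M. Dishes sealed and kept at 25 °C in the dark, with germination counted daily for 5 days. Seedlings frozen at -20 °C before measuring. Four replicates with parallel controls; results given as % difference from control, Student's t test.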

Lactuca sativa [2] = test: Phytotoxicity against Lactuca sativa assessed as inhibition of shoot length at 100 uM relative to control; assay type: functional; parameters: scale not given: the % may be the effect or the level left; method in brief: as §1
Lactuca sativa [3] = test: Phytotoxicity against Lactuca sativa assessed as inhibition of root length at 0.1 mM relative to control; assay type: functional; parameters: scale not given: the % may be the effect or the level left; method in brief: as §1
Lactuca sativa [4] = test: Phytotoxicity against Lactuca sativa assessed as inhibition of shoot length at 1 to 10 nM relative to control; assay type: functional, organism-based
Lactuca sativa [5] = test: Phytotoxicity against Lactuca sativa assessed as inhibition of seed germination at 1 to 10 nM relative to control; assay type: functional, organism-based
Lactuca sativa [6] = test: Phytotoxicity against Lactuca sativa assessed as inhibition of shoot length at 0.1 uM to 0.1 mM relative to control; assay type: functional; parameters: scale not given: the % may be the effect or the level left; method in brief: as §1
Lactuca sativa [7] = test: Phytotoxicity against Lactuca sativa assessed as inhibition of radical length at 0.1 uM to 0.1 mM relative to control; assay type: functional; parameters: scale not given: the % may be the effect or the level left; method in brief: as §1
Lactuca sativa [8] = test: Phytotoxicity against Lactuca sativa assessed as inhibition of root length upto 0.1 uM relative to control; assay type: functional, organism-based; method in brief: as §1

## COc1cccc(OC(=O)/C=C/c2cc(OC)c(OC)c(OC)c2)c1
Lactuca sativa [1]
  Activity: 10%
Lactuca sativa [2]
  Activity: 60%

## COc1cc(/C=C/C(=O)Oc2cccc(O)c2)cc(OC)c1O
Lactuca sativa [3]
  Activity: >=80%
Lactuca sativa [1]
  Activity: 10%
Lactuca sativa [2]
  Activity: 60%

## COc1cc(/C=C/C(=O)OCCO)cc(OC)c1O
Lactuca sativa [1]
  Activity: 10%
Lactuca sativa [2]
  Activity: 30%

## COc1cc(/C=C/C(=O)OCCOC(C)=O)cc(OC)c1OC
Lactuca sativa [3]
  Activity: >=80%
Lactuca sativa [1]
  Activity: 10%
Lactuca sativa [2]
  Activity: 60%

## O=C(/C=C/c1ccc(O)c(O)c1)OCCO
Lactuca sativa [4]
  Activity: inactive
Lactuca sativa [5]
  Activity: inactive
Lactuca sativa [6]
  Activity: 100%
Lactuca sativa [3]
  Activity: >=80%
Lactuca sativa [1]
  Activity: 10%
Lactuca sativa [2]
  Activity: 100%
Lactuca sativa [7]
  Activity: 100%
Lactuca sativa [8]
  Activity: Active

## COc1cc(/C=C/C(=O)Oc2cccc(O)c2)cc(OC)c1OC
Lactuca sativa [3]
  Activity: >=80%
Lactuca sativa [1]
  Activity: 10%
Lactuca sativa [2]
  Activity: 60%

## COc1cc(/C=C/C(=O)OCCO)cc(OC)c1OC
Lactuca sativa [1]
  Activity: 10%
Lactuca sativa [2]
  Activity: 30%

— ChEMBL document CHEMBL1141319, “Cinnamic ester derivatives from Oxalis pes-caprae (Bermuda buttercup)” (2007)
